High-throughput results as filed in PubChem BioAssay.
Only some compounds are listed: those with a hit (about 3.7% of all), similar ones and a draw of the others.
KCNK3 block – human KCNK3 channel inhibition, primary screen; CHO-KCNK3 thallium flux, FluxOR fluorescence; active compounds read low; 0.84% of 340,000 active; B-score at 10 µM;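 active = B-score under library mean minus 4 SD, starting fluorescence ratio at most library mean plus 5 SD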;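 also: more negative B-score means stronger inhibition of thallium flux through KCNK3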
KCNQ1 pot – potentiators or activators of human KCNQ1 potassium channel. B-score at 10 µM. 0.35% of 310,000 active. CHO-K1 KCNQ1, thallium flux FluxOR fluorescence; active compounds read high;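 active = fluorescence ratio B-score, a plate-corrected score, at least three library SD, with initial intensity B-score within 5 SD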
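Material: CHO-K1 cells stably expressing KCNQ1. Medium: assay buffer for compound exposure, DMSO matched across wells. Reagent: K+/Tl+ depolarizing stimulus. Compound dosing: single-concentration screen. Times: 37 °C overnight plating, 90-min dark dye load, 20-min compound pretreatment. Technique: FluxOR Tl+ flux fluorescence.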
KCNQ1 inh – blocks the human KCNQ1 potassium channel | P51787 | CHO-K1 KCNQ1, FluxOR thallium flux fluorescence; active compounds read high | B-score at 10 µM | 1.3% of 310,000 active;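 active = compounds whose thallium flux B-score, printed positive for inhibition, exceeds three library SD while starting fluorescence stays within three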;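 also: channel opened by potassium depolarization with thallium stimulus after 20 min compound exposure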
KCNK9 inh – blocks the human KCNK9 two-pore domain potassium channel. Q9NPC2. HEK293 KCNK9, FluxOR thallium flux fluorescence; active compounds read low. B-score at 10 µM. 1.2% of 310,000 active. AID 488922;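 active = ratio B-score over 3 SD below the library mean, with starting fluorescence within 5 SD of its mean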;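 also: negative B-score means less thallium flux so channel inhibition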
Kir21 inh – blocks the mouse Kir2.1 inward-rectifier potassium channel; 0.85% of 310,000 active; HEK293-Kir2.1, FluxOR thallium flux fluorescence; active compounds read low; P35561; AID 1672; B-score at 10 µM;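 active = fluorescence ratio B-score at or below minus 3 SD of library scores, with starting-brightness B-score within 2 SD, cut at about -4.2 in these data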;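 also: channel flux triggered by added potassium and thallium sulfate stimulus; B-score of peak minus minimum fluorescence over baseline after thallium stimulus; more negative B-score means stronger Kir2.1 block with less thallium influx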
hERG protect – hERG (human) protection from proarrhythmic block; activation (rescue from dofetilide block), less the hit threshold, % at 10 µM; AID 1511; 0.51% of 310,000 active; Q12809; CHO-hERG, FluxOR thallium flux, dofetilide IC70 present;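 active = activation above the mean of controls blocked by dofetilide plus 5 SD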;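 also: thallium influx through hERG after potassium depolarization seen as dye fluorescence rise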
KCNQ1 block val – reconfirmed blocker of the human KCNQ1 potassium channel | shares compounds with KCNQ1 inh | KCNQ1 cell line, FluxOR thallium flux fluorescence | inhibition, % at 10 µM | 93% of 1,600 active;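 active = primary screen active, with duplicate mean exceeding buffer control mean plus 3 SD of buffer wells, cut at about 28% in these data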
CHO KCNQ1 ctr – activity in parental CHO cells lacking KCNQ1 | shares compounds with KCNQ1 inh | AID 588366 | fluorescence ratio (Tl flux) at 10 µM | 21% of 1,600 active | parental CHO-K1, FluxOR thallium flux fluorescence ratio; active compounds read low; zero means no signal rise above baseline;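 active = mean of duplicate thallium-flux fluorescence ratios in parental host cells more than 5 SD below the buffer control mean, cut at about 0.38 in these data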;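 also: ratio is peak minus minimum fluorescence divided by baseline fluorescence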
KCNQ1 APC inh – blocks human KCNQ1 current in automated patch clamp; shares compounds with KCNQ1 inh; KCNQ1-CHO cells; calls only at 10 µM; AID 624120; 20% of 490 active;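 active = KCNQ1 current drop exceeding 3 SD of negative control wells, seen in both duplicate runs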;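 also: steady state current during a 2 s step from -80 to +40 mV; negative values mean current inhibition and positive values mean potentiation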
KCNQ2 spec – rat KCNQ2 inhibition in KCNQ1 inhibitor specificity screen. KCNQ2 cells, FluxOR thallium flux fluorescence. shares compounds with KCNQ1 inh. inhibition, % at 10 µM. 71% of 1,600 active;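 active = mean percent inhibition of the KCNQ2 thallium signal more than 5 SD above the buffer-only control wells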;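 also: KCNQ2 expressed in CHO cells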
KCNQ1-KCNE1 inh – selectivity of KCNQ1 inhibitors: inhibition of human KCNQ1/KCNE1 channel. AID 652147. inhibition, % at 10 µM. 77% of 1,600 active. shares compounds with KCNQ1 inh. KCNQ1/KCNE1 cells, FluxOR thallium flux fluorescence;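 active = mean percent inhibition of duplicate wells above the buffer-only control mean plus 3 SD of those controls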
Target sequence (P51787 whole entry, looked up): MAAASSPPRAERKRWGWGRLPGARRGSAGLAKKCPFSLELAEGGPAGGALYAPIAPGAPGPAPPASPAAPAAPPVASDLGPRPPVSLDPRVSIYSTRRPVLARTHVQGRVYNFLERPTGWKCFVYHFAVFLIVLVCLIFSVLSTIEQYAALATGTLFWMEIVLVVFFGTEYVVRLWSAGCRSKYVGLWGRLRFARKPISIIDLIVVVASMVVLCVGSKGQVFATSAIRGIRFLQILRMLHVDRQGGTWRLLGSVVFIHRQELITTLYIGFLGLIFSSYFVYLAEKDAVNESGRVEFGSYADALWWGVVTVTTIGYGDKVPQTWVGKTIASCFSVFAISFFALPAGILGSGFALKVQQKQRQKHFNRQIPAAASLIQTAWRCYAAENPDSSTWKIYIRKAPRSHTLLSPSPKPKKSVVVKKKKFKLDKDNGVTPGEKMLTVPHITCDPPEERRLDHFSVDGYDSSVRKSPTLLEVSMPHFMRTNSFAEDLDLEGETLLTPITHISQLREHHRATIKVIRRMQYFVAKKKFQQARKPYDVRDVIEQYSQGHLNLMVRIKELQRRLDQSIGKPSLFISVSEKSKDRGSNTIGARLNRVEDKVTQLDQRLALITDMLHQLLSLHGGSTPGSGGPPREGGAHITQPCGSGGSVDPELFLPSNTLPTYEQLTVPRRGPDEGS
Large screens that a line does not name were inactive (follow-up assays come after a bar, where shown).

COC(=O)c1ccc(COc2cc(O)c3c(c2)OC(C)(C)CC3=O)cc1	none
O=C(O)[C@@H]1CC(O)CN1C(=O)CCc1c[nH]c2ccccc12 (stereo partly specified)	none
COc1ccc(-c2csc(NC(=O)c3ccccc3NS(=O)(=O)c3ccc(F)c(F)c3)n2)cc1	KCNQ1 inh 6, KCNK9 inh -6.8 | KCNQ1 block val 64 | CHO KCNQ1 ctr inactive | KCNQ2 spec inactive | KCNQ1-KCNE1 inh 92%
COCC(C)NC(C(=O)Nc1ccc(Cl)c([N+](=O)[O-])c1)c1ccccc1 (stereo unspecified)	none
COc1ccc(Nc2nc(N3CCCC3)nc3ccccc23)c(OC)c1	KCNQ1 inh 7 | KCNQ1 block val 112 | CHO KCNQ1 ctr inactive | KCNQ2 spec 81% | KCNQ1-KCNE1 inh 137%
COc1ccccc1-n1cnnc1SCc1csc(-c2ccccc2)n1	none (no result: KCNQ1 pot, KCNQ1 inh, KCNK9 inh, Kir21 inh, hERG protect)
O=C(c1ccc(-c2ccccc2Cl)o1)N1CCN(c2ccccc2O)CC1	KCNQ1 inh 8 | KCNQ1 block val active | CHO KCNQ1 ctr inactive | KCNQ1 APC inh inactive | KCNQ2 spec inactive | KCNQ1-KCNE1 inh inactive
Cc1nccc(-c2cccc(NC(=O)Nc3ccc(Cl)cc3)c2)n1	KCNQ1 inh 8 | KCNQ1 block val 92 | CHO KCNQ1 ctr inactive | KCNQ1 APC inh inactive | KCNQ2 spec 67% | KCNQ1-KCNE1 inh 72%
Cn1nc(C(C)(C)C)cc1NC(=O)Nc1ccc(Cl)cc1	KCNQ1 inh 7 | KCNQ1 block val 83 | CHO KCNQ1 ctr inactive | KCNQ2 spec inactive | KCNQ1-KCNE1 inh inactive
Clc1ccccc1OCc1nnc2n1CCCCC2	none
FC(F)(F)c1cccc(CNC(=S)Nc2ccccc2)c1	KCNQ1 inh 8 | KCNQ1 block val 46 | CHO KCNQ1 ctr inactive | KCNQ2 spec 82% | KCNQ1-KCNE1 inh inactive
COc1ccc(N2CCc3c(C)nc4c(OC)cc(OC)cc4c32)cc1	KCNK3 block -10.2, KCNQ1 inh 6, Kir21 inh -4.66 | KCNQ1 block val inactive | CHO KCNQ1 ctr inactive | KCNQ2 spec inactive | KCNQ1-KCNE1 inh inactive
Cc1noc(C)c1C(=O)Nc1sc(C)c(-c2ccccc2)c1C#N	KCNQ1 inh 9 | KCNQ1 block val 107.0 | CHO KCNQ1 ctr inactive | KCNQ1 APC inh inactive | KCNQ2 spec 80.7% | KCNQ1-KCNE1 inh 70.5%
CN(c1cccc(NC(=O)Nc2cccc(Cl)c2)c1)S(C)(=O)=O	KCNQ1 inh 16 | KCNQ1 block val 93 | CHO KCNQ1 ctr inactive | KCNQ2 spec 123% | KCNQ1-KCNE1 inh 82%
Cc1nc(N2CCC(C)CC2)c2c(C)c(C(=O)Nc3ccc(C)c(F)c3)sc2n1	KCNQ1 inh 7 | KCNQ1 block val 114 | CHO KCNQ1 ctr inactive | KCNQ1 APC inh inactive | KCNQ2 spec 140% | KCNQ1-KCNE1 inh 64%
O=C(Nc1ccncc1)Nc1cccc(Cl)c1	KCNQ1 inh 7 | KCNQ1 block val 52 | CHO KCNQ1 ctr inactive | KCNQ2 spec inactive | KCNQ1-KCNE1 inh 46%
CN(C)c1ccc(N=Nc2ccccc2C(=O)OCC(=O)N(C)c2ccccc2)cc1	KCNQ1 inh 8 | KCNQ1 block val 99.0 | CHO KCNQ1 ctr inactive | KCNQ1 APC inh inactive | KCNQ2 spec 93.0% | KCNQ1-KCNE1 inh 121.0%
COc1ccc(N(CC(=O)NCCc2ccccc2)C(=O)c2csnn2)cc1	none
CCOc1cc(N2CCOCC2)c(OCC)cc1NC(=O)CSc1ncccc1C(=O)O	none (no result: KCNQ1 pot, KCNQ1 inh, KCNK9 inh, Kir21 inh, hERG protect)
COc1cc2c(cc1NC(=O)C(F)(F)F)-c1ccc(NC(=O)C(F)(F)F)cc1C2	none (no result: KCNQ1 pot, KCNQ1 inh, KCNK9 inh, Kir21 inh, hERG protect)
COc1nc(-c2ccccc2)cc(-c2ccc(OC)c(OC)c2)n1	KCNQ1 inh 7 | KCNQ1 block val 119.0 | CHO KCNQ1 ctr inactive | KCNQ1 APC inh inactive | KCNQ2 spec 110.3% | KCNQ1-KCNE1 inh 131.0%
COc1ccc(CCNc2nc(C)nc3c2oc2ccccc23)cc1OC	KCNQ1 inh 10 | KCNQ1 block val 120 | CHO KCNQ1 ctr inactive | KCNQ1 APC inh inactive | KCNQ2 spec 123% | KCNQ1-KCNE1 inh 78%
COc1ccccc1N1CCN(C(=O)CCC(=O)Nc2nnc(CC(C)C)s2)CC1	none
O=C(COc1ccccc1)N=C1SC2CS(=O)(=O)CC2N1Cc1ccccc1 (stereo unspecified)	none
CCOC(=O)C(CCSC)Nc1nc(Cl)nc(Nc2ccc(Cl)cc2)n1 (stereo unspecified)	none
c1ccc(-c2nc3nc4ccccc4nc3n2Cc2ccco2)cc1	none
CC1(C)Oc2ccc3ccc(=O)oc3c2/C(=C/N)C1=O	none
CC(=O)NC12CC3CC(C1)CC(C(=O)Nc1nc4ccc(F)cc4s1)(C3)C2	KCNQ1 inh 7 | KCNQ1 block val 92 | CHO KCNQ1 ctr inactive | KCNQ1 APC inh active | KCNQ2 spec 65% | KCNQ1-KCNE1 inh 85%
CC(C)(C)c1csc(NC(=O)C2COc3ccccc3O2)n1 (stereo unspecified)	KCNQ1 inh 7 | KCNQ1 block val 68 | CHO KCNQ1 ctr inactive | KCNQ2 spec 60% | KCNQ1-KCNE1 inh 80%
COc1ccc(OC)c(NC(=O)Nc2c(O)ccc3ccccc23)c1	KCNQ1 inh 12 | KCNQ1 block val inactive | CHO KCNQ1 ctr inactive | KCNQ2 spec inactive | KCNQ1-KCNE1 inh 48%
COc1ccc2nc(SC(C)C(=O)NCC(=O)Nc3ccc(F)c(F)c3F)[nH]c2c1 (stereo unspecified)	none (no result: KCNQ1 pot, KCNQ1 inh, KCNK9 inh, Kir21 inh, hERG protect)
CC(C)(C)NC(=O)COC(=O)c1ccccc1Nc1ccc(SC(F)F)cc1	KCNQ1 inh 6 | KCNQ1 block val 119 | CHO KCNQ1 ctr 0.37 | KCNQ2 spec 109% | KCNQ1-KCNE1 inh 158%
O=C(Nc1ccccc1)Nc1ccc(Cl)c(S(=O)(=O)N2CCOCC2)c1	KCNQ1 inh 11 | KCNQ1 block val inactive | CHO KCNQ1 ctr inactive | KCNQ2 spec inactive | KCNQ1-KCNE1 inh inactive
Cc1nc(N2CCOCC2)c2c(C)c(C(=O)Nc3ccccc3Cl)sc2n1	none
COc1ccccc1CNC(=O)C(CCSC)NC(=O)c1cccc(S(=O)(=O)N2CCOCC2)c1 (stereo unspecified)	none (no result: KCNQ1 pot, KCNQ1 inh, KCNK9 inh, Kir21 inh, hERG protect)
OCCNc1nc(Nc2cc(Cl)ccc2OC2CCCC2)nc(N2CCCC2)n1	none
Cc1ccc(CN(C)C(=O)C2CCC(=O)N(CCc3ccccc3)C2)o1 (stereo unspecified)	none
Cc1ccccc1OCC(O)CN(Cc1ccccc1O)C1CCCCC1 (stereo unspecified)	KCNQ1 inh 12 | KCNQ1 block val 90.5 | CHO KCNQ1 ctr inactive | KCNQ1 APC inh active | KCNQ2 spec 119.7% | KCNQ1-KCNE1 inh 139.5%
